Experimental findings from ChEMBL document CHEMBL1132183 (J Med Chem, 1999) are described below.

In experiment [1] the target is T1, 5-hydroxytryptamine receptor 1A (Homo sapiens) (UniProt P08908).
T1 sequence (whole entry): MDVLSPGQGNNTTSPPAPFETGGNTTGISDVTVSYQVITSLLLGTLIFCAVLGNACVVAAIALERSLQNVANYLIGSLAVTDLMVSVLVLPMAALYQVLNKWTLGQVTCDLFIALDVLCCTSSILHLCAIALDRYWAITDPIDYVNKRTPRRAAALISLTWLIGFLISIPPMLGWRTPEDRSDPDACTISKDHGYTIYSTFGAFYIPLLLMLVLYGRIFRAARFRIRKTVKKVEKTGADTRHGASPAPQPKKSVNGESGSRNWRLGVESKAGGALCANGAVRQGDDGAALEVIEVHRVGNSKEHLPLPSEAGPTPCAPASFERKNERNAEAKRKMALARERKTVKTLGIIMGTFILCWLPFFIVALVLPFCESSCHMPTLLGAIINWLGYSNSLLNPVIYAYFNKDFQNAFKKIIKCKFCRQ
The experiment in a line: Eudisimic ratio(ER) is the antilog of the defference between the pKb and pD2 values against 5-hydroxytryptamine 1A receptor. It counts as functional. In short, it runs like this: (§1)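 Eudismic ratio is the antilog of the difference between the pKb (functional α1 tissue assays) or pD2 (5-HT1A [35S]GTPγS stimulation) of the eutomer and that of its distomer.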

In experiment [2] the target is T2, Alpha-1B adrenergic receptor (Homo sapiens, UniProt P35368).
T2 sequence (P35368 whole entry): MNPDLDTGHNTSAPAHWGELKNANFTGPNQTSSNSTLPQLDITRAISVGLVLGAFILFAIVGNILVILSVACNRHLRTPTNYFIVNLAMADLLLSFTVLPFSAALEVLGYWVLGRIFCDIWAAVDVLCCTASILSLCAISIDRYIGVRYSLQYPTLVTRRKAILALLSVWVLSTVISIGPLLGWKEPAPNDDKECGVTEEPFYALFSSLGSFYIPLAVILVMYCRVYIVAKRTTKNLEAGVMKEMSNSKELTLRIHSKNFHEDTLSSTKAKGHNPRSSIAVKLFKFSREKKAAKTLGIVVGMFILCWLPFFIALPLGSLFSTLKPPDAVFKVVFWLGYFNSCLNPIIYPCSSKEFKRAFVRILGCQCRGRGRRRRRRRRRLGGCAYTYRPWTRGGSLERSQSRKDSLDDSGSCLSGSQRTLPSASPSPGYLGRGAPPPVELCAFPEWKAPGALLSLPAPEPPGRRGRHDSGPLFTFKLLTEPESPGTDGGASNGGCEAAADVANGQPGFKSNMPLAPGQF
The experiment in a line: Ability to displace [3H]prazosin from human cloned Alpha-1B adrenergic receptor. The essentials:
(§2)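 Competition binding at cloned human α1 subtypes stably expressed in CHO cells: membranes (30 μg protein) incubated 30 min at 25 °C in 50 mM Tris-HCl pH 7.4 with 0.1–0.4 nM [3H]prazosin and competitor (1 pM–10 μM). Nonspecific binding with 10 μM phentolamine; filtration and scintillation counting. Ki by Cheng–Prusoff; 2–3 experiments in triplicate.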

Experiment [3] deals with T3, Alpha-1D adrenergic receptor (Homo sapiens, UniProt P25100).
T3 sequence (P25100 whole entry): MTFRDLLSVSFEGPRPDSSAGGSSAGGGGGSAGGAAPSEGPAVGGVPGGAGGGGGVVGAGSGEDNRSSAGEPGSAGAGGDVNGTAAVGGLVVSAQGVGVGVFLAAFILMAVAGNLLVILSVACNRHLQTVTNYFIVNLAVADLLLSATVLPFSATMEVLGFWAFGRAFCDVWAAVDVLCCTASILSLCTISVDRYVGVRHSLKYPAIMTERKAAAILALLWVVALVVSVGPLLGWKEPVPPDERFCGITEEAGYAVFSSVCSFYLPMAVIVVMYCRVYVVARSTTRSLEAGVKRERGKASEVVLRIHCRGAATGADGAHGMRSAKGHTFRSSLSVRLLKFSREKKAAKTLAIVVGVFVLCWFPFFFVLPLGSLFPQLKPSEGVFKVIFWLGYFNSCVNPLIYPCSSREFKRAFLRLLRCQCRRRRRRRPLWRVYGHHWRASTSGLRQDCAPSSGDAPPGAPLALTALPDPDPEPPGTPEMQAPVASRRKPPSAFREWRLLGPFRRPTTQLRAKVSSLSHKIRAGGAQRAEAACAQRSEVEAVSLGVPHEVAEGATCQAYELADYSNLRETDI
The experiment is described as follows: Ability to displace [3H]prazosin from human cloned Alpha-1D adrenergic receptor. In short, it runs like this:
as §2

Experiment [4] has as its target T4, Alpha-1D adrenergic receptor (Rattus norvegicus) (UniProt P23944).
T4 sequence (whole entry): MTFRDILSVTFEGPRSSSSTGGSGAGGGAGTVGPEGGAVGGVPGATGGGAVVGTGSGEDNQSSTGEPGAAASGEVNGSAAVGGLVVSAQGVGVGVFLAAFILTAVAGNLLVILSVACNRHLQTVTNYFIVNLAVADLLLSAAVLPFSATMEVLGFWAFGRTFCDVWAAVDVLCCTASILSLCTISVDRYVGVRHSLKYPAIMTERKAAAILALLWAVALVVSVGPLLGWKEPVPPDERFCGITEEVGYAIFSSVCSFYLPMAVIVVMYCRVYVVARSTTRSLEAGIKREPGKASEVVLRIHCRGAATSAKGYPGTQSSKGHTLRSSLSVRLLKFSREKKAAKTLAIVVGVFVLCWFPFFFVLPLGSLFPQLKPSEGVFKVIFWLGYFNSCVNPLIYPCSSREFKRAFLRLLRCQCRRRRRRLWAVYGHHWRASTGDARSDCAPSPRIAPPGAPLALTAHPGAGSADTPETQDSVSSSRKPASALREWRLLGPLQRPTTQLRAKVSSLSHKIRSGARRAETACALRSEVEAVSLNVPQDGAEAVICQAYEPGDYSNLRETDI
The experiment in a line: Eudisimic ratio(ER) is the antilog of the defference between the pKb and pD2 values against alpha-1D-adrenoceptor subtype. It counts as functional. In short, it runs like this:
as §1

The target of experiment [5] is T5, Alpha-1A adrenergic receptor (Rattus norvegicus) (UniProt P43140).
T5 sequence (whole entry): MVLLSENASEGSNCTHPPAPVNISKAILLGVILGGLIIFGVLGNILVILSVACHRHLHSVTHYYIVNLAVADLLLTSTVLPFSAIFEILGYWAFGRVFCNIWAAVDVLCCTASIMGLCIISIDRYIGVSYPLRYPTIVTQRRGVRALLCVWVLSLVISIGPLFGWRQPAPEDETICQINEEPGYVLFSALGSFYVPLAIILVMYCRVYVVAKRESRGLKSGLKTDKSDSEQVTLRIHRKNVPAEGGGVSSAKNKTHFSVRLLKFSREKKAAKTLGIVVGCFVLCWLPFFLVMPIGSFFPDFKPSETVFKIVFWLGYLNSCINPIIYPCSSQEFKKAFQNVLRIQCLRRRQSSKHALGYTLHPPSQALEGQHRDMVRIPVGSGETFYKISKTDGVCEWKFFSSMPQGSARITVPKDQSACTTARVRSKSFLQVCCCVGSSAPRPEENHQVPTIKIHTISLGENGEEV
The experiment in a line: Eudisimic ratio(ER) is the antilog of the defference between the pKb and pD2 values against Alpha-1A adrenergic receptor subtype. The essentials: as §1

Usually Ki stands for a dissociation constant, usually derived from enzyme kinetics or from competition with a known ligand. The low end stands for a stronger hold on the target, the high end for a looser hold on the target. As to `O[C@@H]1[C@H](NC[C@H]2COc3ccccc3O2)CC[C@H]1Oc1ccccc1`, the ER in experiment [1] amounted to 123; in experiment [4], 33. Further, the Ki in experiment [2] is 46.8 nM; in experiment [3], 7.94 nM.
For the compound `O[C@H]1[C@@H](NC[C@H]2COc3ccccc3O2)CC[C@@H]1Oc1ccccc1`, the ER in experiment [5] is 3.
